Consider 39 compounds from ChEMBL document CHEMBL1155986, “Discovery of 4H-pyrazolo[1,5-a]pyrimidin-7-ones as potent inhibitors of hepatitis C virus polymerase” (Bioorg Med Chem Lett, 2009).

The IC50 is the point on the concentration scale where inhibition reaches its midpoint.

In the first test the test system is Hepatitis C virus. Briefly: Antiviral activity against HCV by cell-based replicon assay. The format is functional, Hepacivirus hominis.
Details: not given; call rule not given here
Background: Replicon systems follow genome replication, usually without infectious particles.
`O=C(N[C@@H](Cc1c[nH]c2ccccc12)C(=O)O)c1cc2[nH]c(-c3ccco3)c(C3CCCCC3)c(=O)n2n1`: the Activity is 50 µM.

Test system in the next test: not listed separately
Briefly: Inhibition of HCV NS5B deltaC21 polymerase assessed as [3H]GTP incorporation after 3 hrs by scintillation proximity assay.
Details: not given
Set-up: species or system Hepacivirus hominis. In a few lines:
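Scintillation proximity assay with the NS5B Δ21 construct at 50 nM, using a polyC/oligoG template/primer with raised GTP and [3H]-GTP levels. The reaction ran 3 h at room temperature, and labelled GTP incorporation was read by scintillation counting.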
For orientation: SPA uses beads or plates that emit light when radiolabelled molecules are held near them.
For the compound `O=C(O)c1cc2[nH]c(-c3ccc(Oc4cccc(C(F)(F)F)c4)cc3)c(C3CCCCC3)c(=O)n2n1`, the IC50 result was “Not Active”.
Still for that read-out and setting: for `COc1ccc(-c2[nH]c3cc(C(=O)O)nn3c(=O)c2C2CCCCC2)cc1` the value was “Not Active”.
Still for that read-out and setting: for `COc1cccc(Oc2ccc(-c3[nH]c4cc(C(=O)O)nn4c(=O)c3C3CCCCC3)cc2)c1` the value was “Not Active”; for `O=C(O)c1cc2[nH]c(-c3ccc(Oc4cccc(Cl)c4)cc3)c(C3CCCCC3)c(=O)n2n1`, “Not Active”.
As for `O=C(O)c1cc2[nH]c(-c3ccc(Oc4ccccc4)cc3)c(C3CCCCC3)c(=O)n2n1`, the IC50 entry is given as “Not Active”.

The same test, now with this note: read-out: IC50.
Consider `C=CCCc1c(-c2ccc(OCc3ccccc3)cc2)[nH]c2cc(C(=O)O)nn2c1=O`, for which the IC50 amounted to 6.7 µM.
On the same count and under the same terms, for `O=C(O)c1cc2[nH]c(-c3ccc(OCc4ccccc4)cc3)c(CCCc3ccccc3)c(=O)n2n1` the value was 2.5 µM; for `C=CCc1c(-c2ccc(OCc3ccccc3)cc2)[nH]c2cc(C(=O)O)nn2c1=O`, above 12.5 µM.
In the case of `O=C(O)c1cc2[nH]c(-c3ccc(-c4ccccc4)cc3)c(C3CCCCC3)c(=O)n2n1`, the IC50 worked out at 3.1 µM.
The same measure, in the same setting: for `O=C(N[C@@H](Cc1c[nH]c2ccccc12)C(=O)O)c1cc2[nH]c(-c3cccc(F)c3)c(C3CCCCC3)c(=O)n2n1` the value was 0.23 µM.
As to `COC(=O)[C@H](Cc1c[nH]c2ccccc12)NC(=O)c1cc2[nH]c(-c3ccco3)c(C3CCCCC3)c(=O)n2n1`, the IC50 is 0.27 µM.
On to `O=C(O)c1cc2[nH]c(-c3ccc(Cc4ccccc4)cc3)c(C3CCCCC3)c(=O)n2n1`, for which the IC50 is 2.6 µM.
In the case of `CC(C)=CCCc1c(-c2ccc(OCc3ccccc3)cc2)[nH]c2cc(C(=O)O)nn2c1=O`, the IC50 was 3.5 µM.
On the same count and under the same terms, under `O=C(O)c1cc2[nH]c(-c3ccco3)c(C3CCCCC3)c(=O)n2n1` stands 0.29 µM; under `O=C(N[C@@H](Cc1c[nH]c2ccccc12)C(=O)O)c1cc2[nH]c(-c3cccs3)c(C3CCCCC3)c(=O)n2n1`, 0.2 µM.
As to `CC(C)CCc1c(-c2ccc(OCc3ccccc3)cc2)[nH]c2cc(C(=O)O)nn2c1=O`, the IC50 stood at 1.5 µM.
Take `O=C(O)c1cc2[nH]c(-c3cccs3)c(C3CCCCC3)c(=O)n2n1`: the IC50 came out at 1.1 µM.
As to `O=C(O)c1cc2[nH]c(-c3ccc(OCc4ccccc4)cc3)c(C3CCCCC3)c(=O)n2n1`, the IC50 is 1 µM.
Take `O=C(O)c1cc2[nH]c(-c3ccc(OCc4ccccc4)cc3)c(CC3CCCO3)c(=O)n2n1` (stereo not drawn): the IC50 was 10 µM.
As for `O=C(N[C@@H](Cc1ccc(O)cc1)C(=O)O)c1cc2[nH]c(-c3ccco3)c(C3CCCCC3)c(=O)n2n1`, the IC50 turned out to be 0.07 µM.
With `O=C(N[C@@H](Cc1c[nH]cn1)C(=O)O)c1cc2[nH]c(-c3ccco3)c(C3CCCCC3)c(=O)n2n1`, the IC50 came out at 0.64 µM.
On the same count and under the same terms, for `O=C(N[C@H](Cc1ccc(O)cc1)C(=O)O)c1cc2[nH]c(-c3ccco3)c(C3CCCCC3)c(=O)n2n1` the value was 0.3 µM.
In the case of `O=C(N[C@H](C(=O)O)c1ccc(O)cc1)c1cc2[nH]c(-c3ccco3)c(C3CCCCC3)c(=O)n2n1`, the concentration for half-maximal inhibition (IC50) was 0.2 µM.
On the same count and under the same terms, under `O=C(O)c1cc2[nH]c(-c3ccc(OCc4ccccc4)cc3)c(-c3ccccc3)c(=O)n2n1` stands above 12.5 µM.
As for `O=C(N[C@@H](Cc1c[nH]c2ccccc12)C(=O)O)c1cc2[nH]c(-c3ccco3)c(C3CCCCC3)c(=O)n2n1`, the IC50 was 0.05 µM.
`COCCc1c(-c2ccc(OCc3ccccc3)cc2)[nH]c2cc(C(=O)O)nn2c1=O`: the IC50 amounted to 3.7 µM.
Take `CC(C)Cc1c(-c2ccc(OCc3ccccc3)cc2)[nH]c2cc(C(=O)O)nn2c1=O`: the IC50 came out at 9.5 µM.
With `O=C(N[C@@H](Cc1ccc(O)cc1)C(=O)O)c1cc2[nH]c(-c3cccc(F)c3)c(C3CCCCC3)c(=O)n2n1`, the IC50 is 0.68 µM.
The same measure, in the same setting: for `O=C(O)c1cc2[nH]c(-c3ccc(OCc4ccccc4)cc3)c(CC3CCC3)c(=O)n2n1` the value was 2.8 µM; for `O=C(O)c1cc2[nH]c(-c3ccc(OCc4ccccc4)cc3)c(CCc3ccccc3)c(=O)n2n1`, 1.2 µM.
For `O=C(N[C@@H](Cc1c[nH]c2ccccc12)C(=O)O)c1cc2[nH]c(-c3ccoc3)c(C3CCCCC3)c(=O)n2n1`, the IC50 was found to be 0.06 µM.
Same read-out and setting: under `O=C(O)c1cc2[nH]c(-c3cccc(F)c3)c(C3CCCCC3)c(=O)n2n1` stands 0.38 µM; under `O=C(O)c1cc2[nH]c(-c3ccc(OCc4ccccc4)cc3)c(CCC3CCCCC3)c(=O)n2n1`, 0.17 µM.
The same measure, in the same setting: under `O=C(O)c1cc2[nH]c(-c3ccc(OCc4ccccc4)cc3)c(CC3CCCCC3)c(=O)n2n1` stands 0.4 µM.
Still for that read-out and setting: for `O=C(O)c1cc2[nH]c(-c3ccc(OCc4ccccc4)cc3)c(Cc3ccccc3)c(=O)n2n1` the value was 4.2 µM; for `COc1cccc(COc2ccc(-c3[nH]c4cc(C(=O)O)nn4c(=O)c3C3CCCCC3)cc2)c1`, 1 µM.
As for `O=C(NS(=O)(=O)Cc1ccccc1)c1cc2[nH]c(-c3ccco3)c(C3CCCCC3)c(=O)n2n1`, the IC50 turned out to be 0.18 µM.
Consider `O=C(O)c1cc2[nH]c(-c3ccc(OCc4cccc(C(F)(F)F)c4)cc3)c(C3CCCCC3)c(=O)n2n1`, for which the IC50 came out at 0.9 µM.
For the compound `O=C(O)c1cc2[nH]c(-c3ccc(OCc4cccc(OC(F)(F)F)c4)cc3)c(C3CCCCC3)c(=O)n2n1`, the IC50 was determined as 1.5 µM.

Target in another test: not listed separately
Briefly: Inhibition of HCV NS5B deltaC55 polymerase assessed as [3H]GTP incorporation after 50 min by scintillation proximity assay. Set-up: species or system Hepacivirus hominis.
Details: not given
The method, boiled down: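 NS5B Δ55 construct (6 nM) with biotinylated oligoG12/polyC template/primer, [3H]-GTP and unlabelled GTP, in 20 mM HEPES pH 7.3, 7.5 mM DTT, 10 mM MgCl2, 60 mM NaCl, BSA and RNasIN. Reactions ran 50 min at room temperature, were stopped with streptavidin SPA beads containing 100 mM EDTA, and were scintillation counted. IC50 came from single experiments over 11 twofold dilutions, accepted only if the positive internal control fell within its SD range.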
With `C=CCCc1c(-c2ccc(OCc3ccccc3)cc2)[nH]c2cc(C(=O)O)nn2c1=O`, the IC50 came to 15 µM.
Still for that read-out and setting: for `O=C(O)c1cc2[nH]c(-c3ccc(OCc4ccccc4)cc3)c(CCCc3ccccc3)c(=O)n2n1` the value was 5.9 µM; for `C=CCc1c(-c2ccc(OCc3ccccc3)cc2)[nH]c2cc(C(=O)O)nn2c1=O`, above 50 µM.
Still for that read-out and setting: under `O=C(O)c1cc2[nH]c(-c3ccc(-c4ccccc4)cc3)c(C3CCCCC3)c(=O)n2n1` stands 3.3 µM; under `O=C(O)c1cc2[nH]c(-c3ccc(Cc4ccccc4)cc3)c(C3CCCCC3)c(=O)n2n1`, 4 µM.
The same measure, in the same setting: for `O=C(O)c1cc2[nH]c(-c3ccc(Oc4cccc(C(F)(F)F)c4)cc3)c(C3CCCCC3)c(=O)n2n1` the value was 0.93 µM.
For `CC(C)=CCCc1c(-c2ccc(OCc3ccccc3)cc2)[nH]c2cc(C(=O)O)nn2c1=O`, the IC50 was determined as 10 µM.
The same measure, in the same setting: for `O=C(O)c1cc2[nH]c(-c3ccco3)c(C3CCCCC3)c(=O)n2n1` the value was 2.8 µM; for `CC(C)CCc1c(-c2ccc(OCc3ccccc3)cc2)[nH]c2cc(C(=O)O)nn2c1=O`, 5.8 µM; for `O=C(O)c1cc2[nH]c(-c3cccs3)c(C3CCCCC3)c(=O)n2n1`, 6.4 µM.
As to `COc1ccc(-c2[nH]c3cc(C(=O)O)nn3c(=O)c2C2CCCCC2)cc1`, the IC50 stood at 3.9 µM.
On the same count and under the same terms, for `O=C(O)c1cc2[nH]c(-c3ccc(OCc4ccccc4)cc3)c(C3CCCCC3)c(=O)n2n1` the value was 1.5 µM; for `O=C(O)c1cc2[nH]c(-c3ccc(OCc4ccccc4)cc3)c(CC3CCCO3)c(=O)n2n1` (stereo not drawn), above 12.5 µM.
Still for that read-out and setting: for `COc1cccc(Oc2ccc(-c3[nH]c4cc(C(=O)O)nn4c(=O)c3C3CCCCC3)cc2)c1` the value was 0.9 µM; for `O=C(O)c1cc2[nH]c(-c3ccc(OCc4ccccc4)cc3)c(-c3ccccc3)c(=O)n2n1`, above 50 µM.
As to `COCCc1c(-c2ccc(OCc3ccccc3)cc2)[nH]c2cc(C(=O)O)nn2c1=O`, the IC50 worked out at 13 µM.
Take `CC(C)Cc1c(-c2ccc(OCc3ccccc3)cc2)[nH]c2cc(C(=O)O)nn2c1=O`: the IC50 worked out at 15 µM.
Consider `O=C(O)c1cc2[nH]c(-c3ccc(OCc4ccccc4)cc3)c(CC3CCC3)c(=O)n2n1`, for which the concentration for half-maximal inhibition (IC50) worked out at 8.8 µM.
On to `O=C(O)c1cc2[nH]c(-c3ccc(OCc4ccccc4)cc3)c(CCc3ccccc3)c(=O)n2n1`, for which the IC50 is 2.2 µM.
On to `O=C(O)c1cc2[nH]c(-c3cccc(F)c3)c(C3CCCCC3)c(=O)n2n1`, for which the IC50 was 2.3 µM.
On the same count and under the same terms, under `O=C(O)c1cc2[nH]c(-c3ccc(Oc4cccc(Cl)c4)cc3)c(C3CCCCC3)c(=O)n2n1` stands 3.3 µM; under `O=C(O)c1cc2[nH]c(-c3ccc(OCc4ccccc4)cc3)c(CCC3CCCCC3)c(=O)n2n1`, 0.6 µM.
For the compound `O=C(O)c1cc2[nH]c(-c3ccc(OCc4ccccc4)cc3)c(CC3CCCCC3)c(=O)n2n1`, the IC50 came out at 3.8 µM.
`O=C(O)c1cc2[nH]c(-c3ccc(OCc4ccccc4)cc3)c(Cc3ccccc3)c(=O)n2n1`: the IC50 worked out at 8.9 µM.
Still for that read-out and setting: under `COc1cccc(COc2ccc(-c3[nH]c4cc(C(=O)O)nn4c(=O)c3C3CCCCC3)cc2)c1` stands 1.2 µM.
Same read-out and setting: under `O=C(O)c1cc2[nH]c(-c3ccc(Oc4ccccc4)cc3)c(C3CCCCC3)c(=O)n2n1` stands 6.3 µM.
The same measure, in the same setting: for `O=C(O)c1cc2[nH]c(-c3ccc(OCc4cccc(C(F)(F)F)c4)cc3)c(C3CCCCC3)c(=O)n2n1` the value was 1.8 µM.
Turning to `O=C(O)c1cc2[nH]c(-c3ccc(OCc4cccc(OC(F)(F)F)c4)cc3)c(C3CCCCC3)c(=O)n2n1`, the IC50 worked out at 2.2 µM.
